Converted amounts (≈) assume the structure as drawn. The source made the active and inactive calls. No cut-off for these calls is given here.
What was measured:
[1] = tested on: Staphylococcus aureus; test: microbe, parasite or virus in culture; type: functional; details: 8325-4, 24 h
[2] = tested on: Enterococcus faecalis; test: Stimulation of Enterococcus faecalis FtsZ self-polymerization at 40 ug/mL by microtiter plate-based light scattering assay
How it was run: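 Purified E. faecalis FtsZ (10 μM) mixed with compound (0–40 μg/mL) and 1 mM GTP in 50 mM Tris-HCl pH 7.4, 50 mM KCl, 2 mM magnesium acetate, 10 mM CaCl2. Polymerization followed continuously as light scattering (A340) at 25 °C over 400 min.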

[3] = tested on: Enterococcus faecalis; test: microbe, parasite or virus in culture; type: functional; details: ATCC 51575, 24 h
[4] = tested on: Enterococcus faecalis; test: microbe, parasite or virus in culture; type: functional; details: ATCC 19433, 24 h
[5] = tested on: Escherichia coli; test: Antimicrobial activity against Escherichia coli W4573 incubated for 24 hrs by broth microdilution method; type: functional; details: W4573, 24 h
How it was run: (§1)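 CLSI broth microdilution. Log-phase bacteria at 10⁵ CFU/mL were exposed to 2-fold serial dilutions (64 to 0.016 μg/mL) in cation-adjusted Mueller-Hinton broth, 5% defibrinated sheep blood added for Streptococcus. Incubated aerobically 24 h at 37 °C. Growth read as OD600; MIC taken as the lowest concentration giving 90% growth inhibition.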

[6] = tested on: Escherichia coli; test: Antimicrobial activity against ESBL producing Escherichia coli ATCC BAA-201 expressing TEM3 lactamase incubated for 24 hrs by broth microdilution method; type: functional; details: ATCC BAA-201, 24 h
How it was run: as §1

[7] = tested on: Staphylococcus aureus; test: microbe, parasite or virus in culture; type: functional; details: ATCC 33591, 24 h
[8] = target: T1, Cell division protein FtsZ (Escherichia coli K-12, UniProt P0A9A6); test: Binding affinity to Escherichia coli FtsZ at 25 degC by fluorescence anisotropy assay
T1 sequence (P0A9A6 whole entry): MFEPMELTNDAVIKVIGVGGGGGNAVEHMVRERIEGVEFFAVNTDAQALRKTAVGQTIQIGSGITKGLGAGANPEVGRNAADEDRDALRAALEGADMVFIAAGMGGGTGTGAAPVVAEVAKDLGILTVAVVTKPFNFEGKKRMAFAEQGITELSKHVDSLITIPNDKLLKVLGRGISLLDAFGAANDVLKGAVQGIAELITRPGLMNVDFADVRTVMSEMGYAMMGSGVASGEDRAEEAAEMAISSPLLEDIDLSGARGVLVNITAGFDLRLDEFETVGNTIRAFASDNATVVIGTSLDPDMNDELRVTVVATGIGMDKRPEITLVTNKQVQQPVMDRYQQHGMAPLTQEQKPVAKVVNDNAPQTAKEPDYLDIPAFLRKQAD

[9] = tested on: Escherichia coli; test: Antimicrobial activity against Escherichia coli N43 expressing AcrAB efflux pump mutant incubated for 24 hrs by broth microdilution method; type: functional; details: N43, 24 h
[10] = tested on: Staphylococcus aureus; test: microbe, parasite or virus in culture; type: functional; details: 8325-4, 24 h; remark: listed apart in the source
[11] = tested on: Staphylococcus aureus; test: microbe, parasite or virus in culture; type: functional; details: ATCC 49951, 24 h
[12] = target: T2, Cell division protein FtsZ (Staphylococcus aureus) (UniProt P0A031); test: Stimulation of Staphylococcus aureus FtsZ self-polymerization at 40 ug/mL by microtiter plate-based light scattering assay
T2 sequence (whole entry): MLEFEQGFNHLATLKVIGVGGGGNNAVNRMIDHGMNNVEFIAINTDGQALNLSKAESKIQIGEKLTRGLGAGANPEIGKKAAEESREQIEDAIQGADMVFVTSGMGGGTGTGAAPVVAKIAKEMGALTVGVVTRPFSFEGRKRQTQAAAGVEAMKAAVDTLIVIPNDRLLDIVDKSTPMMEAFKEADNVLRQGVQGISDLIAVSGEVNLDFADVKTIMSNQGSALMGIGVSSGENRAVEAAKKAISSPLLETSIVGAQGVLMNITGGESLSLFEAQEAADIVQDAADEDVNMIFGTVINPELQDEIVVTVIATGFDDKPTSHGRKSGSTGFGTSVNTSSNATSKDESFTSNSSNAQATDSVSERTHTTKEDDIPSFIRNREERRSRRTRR

[13] = target: T3, Cell division protein FtsZ (Staphylococcus aureus, UniProt P0A031); test: Binding affinity to Staphylococcus aureus FtsZ expressed in Escherichia coli BL21 (DE3) at 25 degC by fluorescence anisotropy assay
T3 sequence (P0A031 whole entry): T2 sequence (whole entry)
How it was run: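 Intrinsic compound fluorescence anisotropy. Compound at 5 μM was titrated with 0–25 μM FtsZ in 50 mM Tris·HCl pH 7.4, 50 mM KCl, 2 mM magnesium acetate. Samples were incubated 5 min at 25 °C, excited at 245 nm with emission at 318 nm, and G-corrected. Runs were in triplicate and averaged. Kd was obtained by nonlinear least-squares fit. SaFtsZ was expressed in E. coli BL21(DE3) and purified by ammonium sulfate, MonoQ and Superdex-200.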

[14] = target: T4, Cell division protein FtsZ (Escherichia coli K-12) (UniProt P0A9A6); test: Stimulation of Escherichia coli FtsZ self-polymerization at 40 ug/mL by microtiter plate-based light scattering assay
T4 sequence (whole entry): T1 sequence (P0A9A6 whole entry)

[15] = Binding affinity to Enterococcus faecalis FtsZ at 25 degC by fluorescence anisotropy assay
[16] = tested on: Staphylococcus aureus; test: Antimicrobial activity against methicillin-resistant Staphylococcus aureus Mu3 incubated for 24 hrs by broth microdilution method; type: functional; details: Mu3, 24 h
[17] = target: T2, Cell division protein FtsZ (Staphylococcus aureus); test: Binding affinity to Staphylococcus aureus FtsZ expressed in Escherichia coli BL21 (DE3) by fluorescence anisotropy BoGTPgammaS competition assay
How it was run: (§2)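 Competition with fluorescent BoGTPγS. BoGTPγS (1 μM final) was mixed with 5 μM FtsZ and compound or unlabeled GTP at 0–40 μM. Buffer was 50 mM Tris·HCl pH 7.4, 50 mM KCl, 2 mM magnesium acetate. After 5 min at 25 °C, anisotropy was read at excitation 488 nm and emission 510 nm, in triplicate and averaged.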

[18] = tested on: Enterococcus faecalis; test: Binding affinity to Enterococcus faecalis FtsZ by fluorescence anisotropy BoGTPgammaS competition assay
How it was run: as §2

[19] = target: T4, Cell division protein FtsZ (Escherichia coli K-12); test: Binding affinity to Escherichia coli FtsZ by fluorescence anisotropy BoGTPgammaS competition assay
How it was run: as §2

[20] = target: Tubulin beta chain (Sus scrofa) (UniProt P02554); test: Stimulation of MAP-rich pig beta-tubulin polymerization at 25 ug/mL by microtiter plate-based light scattering assay
How it was run: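 MAP-rich porcine tubulin (70% β-tubulin, 30% MAPs) at 2 mg/mL with 1 mM GTP. Buffer was 80 mM PIPES·NaOH pH 7.0, 2 mM MgCl₂, 1 mM EGTA. Light scattering was followed as A340 continuously at 37 °C for 60 min, against a DMSO vehicle.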

[21] = tested on: Staphylococcus aureus; test: Antimicrobial effect against 3x10^9 CFU/ml methicillin-sensitive Staphylococcus aureus 8325-4 at 4 to 32 times MIC assessed as incidence of colonies growth measured after 24 incubation by large inoculation approach based drug resistance detection method; type: functional, organism-based
How it was run: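 Inoculum count checked on nonselective plates. Incubated at 37 °C and examined after 24 h and daily thereafter. Mutation frequency = colonies on selective plates / total bacteria plated.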

[22] = target: Tubulin beta chain (Sus scrofa) (UniProt P02554); details: 10 ug/mL

Sequence of Tubulin beta chain (Sus scrofa) (P02554 whole entry): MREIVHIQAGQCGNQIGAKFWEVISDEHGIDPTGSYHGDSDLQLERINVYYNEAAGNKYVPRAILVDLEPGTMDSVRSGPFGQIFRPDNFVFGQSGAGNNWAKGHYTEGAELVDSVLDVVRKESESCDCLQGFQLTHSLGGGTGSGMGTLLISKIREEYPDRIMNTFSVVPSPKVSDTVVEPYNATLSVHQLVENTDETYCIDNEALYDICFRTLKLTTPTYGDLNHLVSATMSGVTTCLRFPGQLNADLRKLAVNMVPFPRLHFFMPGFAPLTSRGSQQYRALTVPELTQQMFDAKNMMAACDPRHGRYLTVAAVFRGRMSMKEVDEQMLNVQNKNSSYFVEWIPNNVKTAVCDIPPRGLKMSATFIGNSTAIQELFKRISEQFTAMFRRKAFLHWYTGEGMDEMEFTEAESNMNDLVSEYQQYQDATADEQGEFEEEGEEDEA

SMILES | MIC [3] [µg/mL] | MIC [4] [µg/mL] | MIC [5] [µg/mL] | MIC [6] [µg/mL] | MIC [7] [µg/mL] | MIC [10] [µg/mL] | MIC [11] [µg/mL] | Activity [12] | MIC [16] [µg/mL] | other results
CN[C@H](CC(C)C)C(=O)N[C@H]1C(=O)N[C@@H](CC(N)=O)C(=O)N[C@H]2C(=O)N[C@H]3C(=O)N[C@H](C(=O)N[C@H](C(=O)O)c4cc(O)cc(O)c4-c4cc3ccc4O)[C@H](O)c3ccc(c(Cl)c3)Oc3cc2cc(c3O[C@@H]2O[C@H](CO)[C@@H](O)[C@H](O)[C@H]2O[C@H]2C[C@](C)(N)[C@H](O)[C@H](C)O2)Oc2ccc(cc2Cl)[C@H]1O.Cl [VANCOMYCIN HYDROCHLORIDE] | > 64 | 1 | – | – | – | – | – | – | – | MBC [1]: 1 µg/mL; Activity [2]: inactive
CC(C)(C)c1ccc(-c2cc(CNC(=N)N)ncn2)cc1 | > 64 | > 64 | > 64 | > 64 | 64 (≈ 226 µM) | 64 (≈ 226 µM) | 32 (≈ 113 µM) | inactive | 32 (≈ 113 µM) | Kd [8]: Not Active; MIC [9]: 32 µg/mL (≈ 113 µM); Activity [2]: inactive; Kd [13]: Not Active; Activity [14]: inactive; Kd [15]: Not Active
NCC[C@H](O)C(=O)N[C@@H]1C[C@H](N)[C@@H](O[C@H]2O[C@H](CN)[C@@H](O)[C@H](O)[C@H]2O)[C@H](O)[C@H]1O[C@H]1O[C@H](CO)[C@@H](O)[C@H](N)[C@H]1O.O=S(=O)(O)O | – | – | 2 | > 64 | – | – | – | – | – | MIC [9]: 1 µg/mL
CC1(C)S[C@@H]2[C@H](NC(=O)[C@H](N)c3ccccc3)C(=O)N2[C@H]1C(=O)[O-].[Na+] [AMPICILLIN SODIUM] | – | – | 4 | > 64 | – | – | – | – | – | Activity [14]: inactive
Nc1nc(=O)c2ncn([C@@H]3O[C@H](COP(=O)(O)OP(=O)(O)OP(=O)(O)O)[C@@H](O)C3O)c2[nH]1 (single isomer, unassigned) | – | – | – | – | – | – | – | – | – | Activity [17]: Dose-dependent effect; Activity [18]: Dose-dependent effect; Activity [19]: Dose-dependent effect
CCC[C@@H]1C[C@@H](C(=O)N[C@@H]([C@H]2O[C@H](SC)[C@H](O)[C@@H](O)[C@H]2O)[C@H](C)Cl)N(C)C1.Cl [CLINDAMYCIN HYDROCHLORIDE] | > 64 | 2 | – | – | > 64 | 0.031 | 0.063 | inactive | > 64 | –
CC(C)(C)c1ccc(-c2ccnc(CNC(=N)N)c2)cc1 | 64 (≈ 227 µM) | 32 (≈ 113 µM) | 64 (≈ 227 µM) | 64 (≈ 227 µM) | 16 (≈ 56.7 µM) | 8 (≈ 28.3 µM) | 8 (≈ 28.3 µM) | inactive | 8 (≈ 28.3 µM) | Kd [8]: Not Active; MIC [9]: 8 µg/mL (≈ 28.3 µM); Activity [2]: inactive; Kd [13]: Not Active; Activity [14]: inactive; Kd [15]: Not Active
CC(=O)O[C@H]1C(=O)[C@@]2(C)[C@H]([C@H](OC(=O)c3ccccc3)[C@]3(O)C[C@H](OC(=O)[C@H](O)[C@@H](NC(=O)c4ccccc4)c4ccccc4)C(C)=C1C3(C)C)[C@]1(OC(C)=O)CO[C@@H]1C[C@@H]2O | – | – | – | – | – | – | – | – | – | Activity [20]: Active
CO[C@H]1/C=C/O[C@@]2(C)Oc3c(C)c(O)c4c(O)c(c(/C=N/N5CCN(C)CC5)c(O)c4c3C2=O)NC(=O)/C(C)=C\C=C\[C@H](C)[C@H](O)[C@@H](C)[C@@H](O)[C@@H](C)[C@H](OC(C)=O)[C@@H]1C | – | – | – | – | – | – | – | – | – | Activity [21]: inactive
CC[C@H]1OC(=O)[C@H](C)[C@@H](O[C@H]2C[C@@](C)(OC)[C@@H](O)[C@H](C)O2)[C@H](C)[C@@H](O[C@@H]2O[C@H](C)C[C@H](N(C)C)[C@H]2O)[C@](C)(O)C[C@@H](C)C(=O)[C@H](C)[C@@H](O)[C@]1(C)O [ERYTHROMYCIN] | > 64 | 1 (≈ 1.36 µM) | – | – | > 64 | 0.125 (≈ 0.17 µM) | 0.25 (≈ 0.341 µM) | – | > 64 | MBC [1]: 32 µg/mL (≈ 43.6 µM)
Cc1onc(-c2ccccc2Cl)c1C(=O)N[C@@H]1C(=O)N2[C@@H]1SC(C)(C)[C@@H]2C(=O)[O-].[Na+] [OXACILLIN SODIUM SALT] | 64 | 8 | – | – | > 64 | 0.063 | 0.25 | inactive | > 64 | –
COC(=O)Nc1nc2cc(C(=O)c3cccs3)ccc2[nH]1 | – | – | – | – | – | – | – | – | – | inhibition [22]: Active
